Laboratory results reported in ChEMBL document CHEMBL5257161, “Mycobacterium tuberculosis CitA activity is modulated by cysteine oxidation and pyruvate binding” (RSC Med Chem, 2023).

Legend:
[1] = test system: Mycobacterium tuberculosis; assay: Binding affinity to Mycobacterium tuberculosis CitA R149E mutant expressed in Escherichia coli cells assessed as change in melting temperature in presence of oxaloacetate by thermal shift assay
Method in brief: (§1)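 Thermal shift used 25 μM purified protein in 50 mM Tris pH 8.0 with 2 mM ligand (sodium pyruvate, OAA, or both), plus Protein Thermal Shift dye at 2X final. ΔTm was taken from the melt-curve derivative relative to protein without ligand.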

[2] = test system: Mycobacterium tuberculosis; assay: Binding affinity to Mycobacterium tuberculosis CitA R149E mutant expressed in Escherichia coli cells assessed as change in melting temperature by thermal shift assay; method in brief: as §1
[3] = test system: Mycobacterium tuberculosis; assay: Binding affinity to Mycobacterium tuberculosis CitA R153ZM mutant expressed in Escherichia coli cells assessed as change in melting temperature in presence of oxaloacetate by thermal shift assay; method in brief: as §1
[4] = test system: Mycobacterium tuberculosis; assay: Binding affinity to Mycobacterium tuberculosis CitA R153ZM mutant expressed in Escherichia coli cells assessed as change in melting temperature by thermal shift assay; method in brief: as §1
[5] = test system: Mycobacterium tuberculosis; assay: Binding affinity to Mycobacterium tuberculosis CitA R149E mutant expressed in Escherichia coli cells assessed as Vmax by Michaelis-Menten analysis
Method in brief: (§2)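 His-tagged CitA (wild type or variant) was expressed in E. coli, purified by cobalt affinity and size exclusion, then dialysed against 20 mM Tris pH 8.0. Activity was measured by DTNB (300 μM) thiol detection of released CoA at 412 nm, with OAA and AcCoA substrates and 10 nM enzyme, in 50 mM Tris pH 8.0 at 25 °C. A no-enzyme control was run. Triplicate runs were fitted to Michaelis–Menten.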

[6] = test system: Mycobacterium tuberculosis; assay: Binding affinity to Mycobacterium tuberculosis CitA R153M mutant expressed in Escherichia coli cells assessed as Vmax by Michaelis-Menten analysis; method in brief: as §2
[7] = test system: Mycobacterium tuberculosis; assay: Binding affinity to Mycobacterium tuberculosis CitA R153M mutant expressed in Escherichia coli cells assessed as catalytic constant by Michaelis-Menten analysis; method in brief: as §2
[8] = test system: Mycobacterium tuberculosis; assay: Binding affinity to Mycobacterium tuberculosis CitA R149E mutant expressed in Escherichia coli cells assessed as change in melting temperature in presence of pyruvate by thermal shift assay; method in brief: as §1
[9] = test system: Mycobacterium tuberculosis; assay: Binding affinity to Mycobacterium tuberculosis CitA R149E mutant expressed in Escherichia coli cells assessed as apparent Km by Michaelis-Menten analysis; method in brief: as §2
[10] = test system: Mycobacterium tuberculosis; assay: Binding affinity to Mycobacterium tuberculosis CitA R153M mutant expressed in Escherichia coli cells assessed as Kcat/Km by Michaelis-Menten analysis; method in brief: as §2
[11] = test system: Mycobacterium tuberculosis; assay: Binding affinity to Mycobacterium tuberculosis CitA R149E mutant expressed in Escherichia coli cells assessed as Kcat/Km by Michaelis-Menten analysis; method in brief: as §2
[12] = test system: Mycobacterium tuberculosis; assay: Binding affinity to Mycobacterium tuberculosis CitA R149E mutant expressed in Escherichia coli cells assessed as catalytic constant by Michaelis-Menten analysis; method in brief: as §2
[13] = test system: Mycobacterium tuberculosis; assay: Binding affinity to Mycobacterium tuberculosis CitA R153M mutant expressed in Escherichia coli cells assessed as apparent Km by Michaelis-Menten analysis; method in brief: as §2
[14] = test system: Mycobacterium tuberculosis; assay: Binding affinity to Mycobacterium tuberculosis CitA R153ZM mutant expressed in Escherichia coli cells assessed as change in melting temperature in presence of pyruvate by thermal shift assay; method in brief: as §1

Row | Compound | ΔTm [1] [°C] | ΔTm [2] [°C] | ΔTm [3] [°C] | ΔTm [4] [°C] | Vmax [5] [µM/min] | Vmax [6] [µM/min] | kcat [7] [s⁻¹] | ΔTm [8] [°C] | Km [9] [µM] | kcat/Km [10] [M⁻¹ s⁻¹] | kcat/Km [11] [M⁻¹ s⁻¹] | kcat [12] [s⁻¹] | Km [13] [µM] | ΔTm [14] [°C]
1 | CC(=O)C(=O)O | 10.7 | 0.47 | 14.3 | 0.51 |  |  |  |  |  |  |  |  |  | 
2 | O=C(O)CC(=O)C(=O)O |  | 10.8 |  | 14.3 | 2.8 | 2 | 3.3 | 10.7 | 11.7 | 1.05e+06 | 400000 | 4.68 | 3.2 | 14.3
